Data as given in ChEMBL document CHEMBL4138048, “Synthesis of substituted 2H-benzo[e]indazole-9-carboxylate as a potent antihyperglycemic agent that may act through IRS-1, Akt and GSK-3β pathways” (Medchemcomm, 2017).
The source made the active and inactive calls. No cut-off for these calls is given here.

How the values were obtained:
[1] = tested on: Mus musculus; experiment: Antihyperglycemic activity in db/db mouse assessed as improvement on glucose tolerance by measuring blood glucose AUC level at 3 to 30 mg/kg, po qd for 15 days by oral glucose tolerance test; format: functional, organism-based
Method in brief: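 db/db mice dosed orally once daily for 15 consecutive days at 3, 10 or 30 mg/kg, with vehicle controls and pioglitazone at 10 mg/kg. Oral glucose tolerance tests on day 10 and day 15. Overall improvement in glucose tolerance calculated against vehicle control. Mean % change in 5 animals per group.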

[2] = tested on: Mus musculus; experiment: Antihyperglycemic activity in db/db mouse assessed as reduction in fasting blood glucose level at 3 to 30 mg/kg, po qd for 15 days; format: functional, organism-based
Method in brief: (§1)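 db/db mice given 3, 10 or 30 mg/kg orally once a day for 15 consecutive days, alongside vehicle controls. Serum triglyceride, total cholesterol, HDL-C and insulin measured, along with fasting blood glucose. Expressed as mean % change in 5 animals per group versus control.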

[3] = tested on: Mus musculus; experiment: Antihyperglycemic activity in db/db mouse assessed as reduction in serum insulin level at 3 to 30 mg/kg, po qd for 15 days; format: functional, organism-based; method in brief: as §1
[4] = tested on: Mus musculus; experiment: Antihyperglycemic activity in db/db mouse assessed as reduction in triglyceride level at 3 mg/kg, po qd for 15 days; format: functional; set-up: scale not given: the % may be the effect or the level left; method in brief: as §1
[5] = tested on: Mus musculus; experiment: Antihyperglycemic activity in db/db mouse assessed as reduction in triglyceride level at 10 mg/kg, po qd for 15 days; format: functional; set-up: scale not given: the % may be the effect or the level left; method in brief: as §1
[6] = tested on: Mus musculus; experiment: Antihyperglycemic activity in db/db mouse assessed as reduction in triglyceride level at 30 mg/kg, po qd for 15 days; format: functional; set-up: scale not given: the % may be the effect or the level left; method in brief: as §1
[7] = tested on: Mus musculus; experiment: Antihyperglycemic activity in db/db mouse assessed as reduction in cholesterol level at 3 mg/kg, po qd for 15 days; format: functional; set-up: scale not given: the % may be the effect or the level left; method in brief: as §1
[8] = tested on: Mus musculus; experiment: Antihyperglycemic activity in db/db mouse assessed as reduction in cholesterol level at 10 mg/kg, po qd for 15 days; format: functional; set-up: scale not given: the % may be the effect or the level left; method in brief: as §1
[9] = tested on: Mus musculus; experiment: Antihyperglycemic activity in db/db mouse assessed as reduction in cholesterol level at 30 mg/kg, po qd for 15 days; format: functional; set-up: scale not given: the % may be the effect or the level left; method in brief: as §1
[10] = tested on: Mus musculus; experiment: Antihyperglycemic activity in db/db mouse assessed as increase in HDL-C level at 3 mg/kg, po qd for 15 days; format: functional; method in brief: as §1
[11] = tested on: Mus musculus; experiment: Antihyperglycemic activity in db/db mouse assessed as increase in HDL-C level at 10 mg/kg, po qd for 15 days; format: functional; method in brief: as §1
[12] = tested on: Mus musculus; experiment: Antihyperglycemic activity in db/db mouse assessed as increase in HDL-C level at 30 mg/kg, po qd for 15 days; format: functional; method in brief: as §1
[13] = tested on: Mus musculus; experiment: Antihyperglycemic activity in db/db mouse assessed as reduction in fasting blood glucose level at 3 mg/kg, po qd for 15 days; format: functional; set-up: scale not given: the % may be the effect or the level left; method in brief: as §1
[14] = tested on: Mus musculus; experiment: Antihyperglycemic activity in db/db mouse assessed as reduction in fasting blood glucose level at 10 mg/kg, po qd for 15 days; format: functional; set-up: scale not given: the % may be the effect or the level left; method in brief: as §1
[15] = tested on: Mus musculus; experiment: Antihyperglycemic activity in db/db mouse assessed as reduction in fasting blood glucose level at 30 mg/kg, po qd for 15 days; format: functional; set-up: scale not given: the % may be the effect or the level left; method in brief: as §1
[16] = tested on: Mus musculus; experiment: Antihyperglycemic activity in db/db mouse assessed as reduction in insulin level at 3 mg/kg, po qd for 15 days; format: functional; set-up: scale not given: the % may be the effect or the level left; method in brief: as §1
[17] = tested on: Mus musculus; experiment: Antihyperglycemic activity in db/db mouse assessed as reduction in insulin level at 10 mg/kg, po qd for 15 days; format: functional; set-up: scale not given: the % may be the effect or the level left; method in brief: as §1
[18] = tested on: Mus musculus; experiment: Antihyperglycemic activity in db/db mouse assessed as reduction in insulin level at 30 mg/kg, po qd for 15 days; format: functional; set-up: scale not given: the % may be the effect or the level left; method in brief: as §1
[19] = target: T1, Tyrosine-protein phosphatase non-receptor type 1 (Rattus norvegicus) (UniProt P20417); experiment: Inhibition of PTP1B in rat L6 cells assessed as increase in insulin-stimulated IRS1 tyrosine phosphorylation pre-incubated for 16 hrs before insulin stimulation for 10 mins by Western blot method; format: cell-based
T1 sequence (whole entry): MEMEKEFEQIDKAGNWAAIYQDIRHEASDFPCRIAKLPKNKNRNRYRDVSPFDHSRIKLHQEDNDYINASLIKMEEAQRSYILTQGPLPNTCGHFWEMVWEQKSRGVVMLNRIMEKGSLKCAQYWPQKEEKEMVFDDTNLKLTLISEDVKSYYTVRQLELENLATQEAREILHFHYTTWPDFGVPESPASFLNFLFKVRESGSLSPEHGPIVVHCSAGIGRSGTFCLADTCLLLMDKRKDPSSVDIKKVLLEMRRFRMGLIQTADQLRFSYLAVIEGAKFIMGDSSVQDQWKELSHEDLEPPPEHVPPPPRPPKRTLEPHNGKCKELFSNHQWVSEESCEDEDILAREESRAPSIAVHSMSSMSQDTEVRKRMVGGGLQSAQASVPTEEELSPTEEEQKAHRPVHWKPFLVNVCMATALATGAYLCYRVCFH
Method in brief: (§2)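 L6 myotubes treated for 16 h with the compound at the indicated concentrations, then stimulated with insulin (100 nM) for 10 min. Cells lysed and analysed by western blot. Densitometry of p-IRS-1, p-AKT and p-GSK, each relative to its total form. Compared with control and with insulin-treated control.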

[20] = target: T1, Tyrosine-protein phosphatase non-receptor type 1 (Rattus norvegicus); experiment: Inhibition of PTP1B in rat L6 cells assessed as increase in insulin-stimulated Akt Ser473 phosphorylation at 10 to 25 uM pre-incubated for 16 hrs before insulin stimulation for 10 mins by Western blot method; format: cell-based; method in brief: as §2
[21] = target: T1, Tyrosine-protein phosphatase non-receptor type 1 (Rattus norvegicus); experiment: Inhibition of PTP1B in rat L6 cells assessed as increase in insulin-stimulated GSK3beta Ser9 phosphorylation at 10 to 25 uM pre-incubated for 16 hrs before insulin stimulation for 10 mins by Western blot method; format: cell-based; method in brief: as §2
[22] = target: T2, Tyrosine-protein phosphatase non-receptor type 1 (Homo sapiens) (UniProt P18031); experiment: Inhibition of human recombinant PTP1B using IR5 insulin receptor-beta (1142 to 1153 residues, pY1146) substrate BY Malachite green dye based assay
T2 sequence (whole entry): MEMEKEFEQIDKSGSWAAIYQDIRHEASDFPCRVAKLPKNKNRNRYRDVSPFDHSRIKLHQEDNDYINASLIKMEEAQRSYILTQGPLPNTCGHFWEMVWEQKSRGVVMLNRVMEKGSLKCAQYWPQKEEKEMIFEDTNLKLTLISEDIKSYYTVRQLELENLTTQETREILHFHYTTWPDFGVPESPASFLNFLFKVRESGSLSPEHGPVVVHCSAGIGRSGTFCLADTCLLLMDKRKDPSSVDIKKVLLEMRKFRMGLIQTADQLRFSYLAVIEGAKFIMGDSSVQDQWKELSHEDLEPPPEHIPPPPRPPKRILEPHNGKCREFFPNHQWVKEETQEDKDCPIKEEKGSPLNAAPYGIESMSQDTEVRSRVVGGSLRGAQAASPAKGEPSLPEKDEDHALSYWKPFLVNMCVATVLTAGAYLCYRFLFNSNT

inhibition [19]: Dose-dependent effect | inhibition [20]: Active | inhibition [21]: Active | inhibition [22]: Dose-dependent effect
Compound: COC(=O)c1c(SC)cc(-c2ccc(C)cc2)c2c1-c1cn(-c3ccccc3)nc1CC2
Activity [1]: Dose-dependent effect | Activity [2]: Dose-dependent effect | Activity [3]: Dose-dependent effect | Activity [4]: 8.98% | Activity [5]: 13.2% | Activity [6]: 18.2% | Activity [7]: 11.5% | Activity [8]: 15.3% | Activity [9]: 22.7% | Activity [10]: 6.27% | Activity [11]: 10.9% | Activity [12]: 20.5% | Activity [13]: 10.1% | Activity [14]: 14.1% | Activity [15]: 31.9% | Activity [16]: 6.57% | Activity [17]: 17.7% | Activity [18]: 30.5%
